# Data as given in paper PMC3908450 (Biological chemistry, 2011).
# Marks after values point to notes of the source that are not given here.
# System: mutant ataxin-3 protein
# Test: not given
# Settings: PNA conjugate; GM06151 fibroblasts; ref Hue et al., 2009a; cited from earlier work
row,Substance,Selectivity (wt IC50 versus mut IC50)
1,K-GCTGCTGCTGCTGCTGCTG-K8 [REP19],2.7 ^‡ fold

# System: mutant ataxin-3 protein
# Test: Inhibition of mutant ATX3 protein expression in patient fibroblasts GM06151
# Format: cell-based, human
# Settings: PNA conjugates
# Outline: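 GM06151 fibroblasts (CAG 74 mutant/24 wild-type repeats) in MEM with 10% heat-inactivated FBS and 0.5% NEAA, 37 °C, 5% CO2, plated two days before dosing. Conjugate stocks heated 65 °C for 5 min, diluted in OptiMEM and added; medium replaced at 24 h; harvest typically day 4. 7.5% SDS-PAGE resolved mutant and wild-type ATX3 bands for western blotting, with β-actin also probed. Inhibition relative to control was fitted per replicate to get separate mutant and wild-type IC50s.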
row,Substance,Selectivity (wt IC50 versus mut IC50)
1,K8-GCTGCTG-K [REP7NK],>1.7 fold
2,K8-GCTGCTGCTGCTG-K8 [REP13KK],1.8 fold
3,K8-GCTGCTGCTGCTGCTGCTG-K [REP19NK],3.4 fold
4,K-GCTGCTG-K8 [REP7],3.6 fold
5,K-GCTGCTGCT-K8 [REP9],3.0 fold
6,K-GCTGCTGCTGC-K8 [REP11],3.4 fold
7,K-GCTGCTGCTGCTG-K4 [REP13K4],2.3 fold
8,K-GCTGCTGCTGCTG-K6 [REP13K6],5.0 fold
9,K-GCTGCTGCTGCTG-K8 [REP13],2.2 fold
10,K-GCTGCTGCTGCTGCTG-K8 [REP16],2.4 fold
11,K-GCTGCTGCTGCTGCTGCTG-(Kpeptoid)8 [REP19P],>2.2 fold
12,K-GCTGCTGCTGCTGCTGCTG-R8 [REP19R],1.6 fold
13,K-GCTGCTGCTGCTGCTGCTG-Spacer-K8 [REP19S],1.7 fold
14,R8-GCTGCTGCTGCTGCTGCTG-K [REP19NR],2.7 fold
